Ki data for 21 compounds are collected here from ChEMBL document CHEMBL1132940, “Pharmacophore/receptor models for GABA(A)/BzR subtypes (alpha1beta3gamma2, alpha5beta3gamma2, and alpha6beta3gamma2) via a comprehensive ligand-mapping approach” (J Med Chem, 2000).

What all share (format): protein-complex assay
The target of assay [1] is T1, GABA-A receptor; alpha-2/beta-3/gamma-2 (Homo sapiens, UniProt P18507+P28472+P47869).
T1 sequence (P18507 whole entry): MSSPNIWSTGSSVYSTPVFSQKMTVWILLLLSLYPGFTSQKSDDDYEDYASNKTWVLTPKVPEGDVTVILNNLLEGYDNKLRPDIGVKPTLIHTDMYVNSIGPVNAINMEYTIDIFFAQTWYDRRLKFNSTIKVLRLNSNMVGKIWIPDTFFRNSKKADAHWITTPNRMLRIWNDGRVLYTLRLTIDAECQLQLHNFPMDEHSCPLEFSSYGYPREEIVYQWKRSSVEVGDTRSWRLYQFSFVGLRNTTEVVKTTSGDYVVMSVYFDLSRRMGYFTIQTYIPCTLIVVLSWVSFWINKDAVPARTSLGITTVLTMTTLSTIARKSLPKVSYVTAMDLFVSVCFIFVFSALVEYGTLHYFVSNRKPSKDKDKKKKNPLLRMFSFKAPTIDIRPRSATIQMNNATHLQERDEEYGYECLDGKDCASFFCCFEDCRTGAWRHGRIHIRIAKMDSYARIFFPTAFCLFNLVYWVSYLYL
T1 sequence (P28472 whole entry): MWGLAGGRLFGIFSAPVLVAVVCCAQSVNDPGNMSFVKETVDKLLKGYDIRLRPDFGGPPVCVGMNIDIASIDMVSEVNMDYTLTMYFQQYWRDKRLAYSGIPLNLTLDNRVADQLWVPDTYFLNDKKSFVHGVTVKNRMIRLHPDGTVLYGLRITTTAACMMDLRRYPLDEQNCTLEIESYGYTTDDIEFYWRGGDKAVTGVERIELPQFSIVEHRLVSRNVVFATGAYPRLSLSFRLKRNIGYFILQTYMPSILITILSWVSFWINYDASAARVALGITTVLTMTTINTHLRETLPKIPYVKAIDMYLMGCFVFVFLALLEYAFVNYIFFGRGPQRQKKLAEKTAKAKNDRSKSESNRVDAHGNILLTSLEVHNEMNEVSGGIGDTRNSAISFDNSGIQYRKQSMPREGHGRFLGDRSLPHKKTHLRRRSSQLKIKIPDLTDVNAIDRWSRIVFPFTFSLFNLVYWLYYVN
T1 sequence (P47869 whole entry): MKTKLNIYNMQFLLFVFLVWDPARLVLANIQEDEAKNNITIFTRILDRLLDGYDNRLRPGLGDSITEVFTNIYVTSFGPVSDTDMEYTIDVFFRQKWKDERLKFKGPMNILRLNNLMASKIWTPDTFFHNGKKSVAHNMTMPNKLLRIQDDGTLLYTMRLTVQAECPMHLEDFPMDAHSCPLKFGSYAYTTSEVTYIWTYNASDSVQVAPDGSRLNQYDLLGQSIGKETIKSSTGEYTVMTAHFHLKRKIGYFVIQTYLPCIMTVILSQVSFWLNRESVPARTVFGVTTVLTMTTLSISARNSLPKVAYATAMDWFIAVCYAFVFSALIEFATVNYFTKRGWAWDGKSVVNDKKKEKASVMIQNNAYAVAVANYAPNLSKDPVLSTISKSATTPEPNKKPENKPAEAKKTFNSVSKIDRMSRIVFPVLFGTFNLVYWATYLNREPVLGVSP
The assay is described as follows: Binding affinity to human recombinant gamma-aminobutyric-acid (GABA) A receptor alpha-2-beta-3-gamma-2.

The target in assay [2] is T2, GABA-A receptor; alpha-1/beta-3/gamma-2 (Homo sapiens, UniProt P14867+P18507+P28472).
T2 sequence (P14867 whole entry): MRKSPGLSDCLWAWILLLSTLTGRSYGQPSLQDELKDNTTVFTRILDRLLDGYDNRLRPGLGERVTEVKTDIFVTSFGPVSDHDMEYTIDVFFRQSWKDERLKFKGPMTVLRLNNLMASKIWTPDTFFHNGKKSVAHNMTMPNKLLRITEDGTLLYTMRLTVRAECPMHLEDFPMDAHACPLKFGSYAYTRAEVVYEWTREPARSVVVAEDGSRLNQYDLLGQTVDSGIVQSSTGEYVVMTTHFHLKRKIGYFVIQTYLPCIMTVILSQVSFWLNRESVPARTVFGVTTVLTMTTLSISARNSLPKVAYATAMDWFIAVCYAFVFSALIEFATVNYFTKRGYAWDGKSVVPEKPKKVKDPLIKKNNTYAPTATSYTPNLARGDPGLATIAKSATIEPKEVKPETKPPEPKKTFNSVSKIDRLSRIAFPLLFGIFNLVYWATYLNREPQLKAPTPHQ
T2 sequence (P18507 whole entry): T1 sequence (P18507 whole entry)
T2 sequence (P28472 whole entry): T1 sequence (P28472 whole entry)
Briefly: Binding affinity for human recombinant gamma-aminobutyric-acid (GABA) A receptor alpha-1-beta-3-gamma-2.

The target in assay [3] is GABA-A receptor; alpha-6/beta-3/gamma-2 (Homo sapiens, UniProt P18507+P28472+Q16445). Briefly: Binding affinity for human recombinant gamma-aminobutyric-acid (GABA) A receptor alpha-6-beta-3-gamma-2. Summed up:
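Ltk⁻ cells expressing human α6β3γ2 were harvested by scraping into PBS, centrifuged at 3000g and resuspended in 10 mM KH₂PO₄/100 mM KCl (pH 7.4). Incubation was 1 h at 4 °C with filter harvest and scintillation counting.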

The target in assay [4] is T3, GABA-A receptor; alpha-5/beta-3/gamma-2 (Homo sapiens, UniProt P18507+P28472+P31644).
T3 sequence (P18507 whole entry): T1 sequence (P18507 whole entry)
T3 sequence (P28472 whole entry): T1 sequence (P28472 whole entry)
T3 sequence (P31644 whole entry): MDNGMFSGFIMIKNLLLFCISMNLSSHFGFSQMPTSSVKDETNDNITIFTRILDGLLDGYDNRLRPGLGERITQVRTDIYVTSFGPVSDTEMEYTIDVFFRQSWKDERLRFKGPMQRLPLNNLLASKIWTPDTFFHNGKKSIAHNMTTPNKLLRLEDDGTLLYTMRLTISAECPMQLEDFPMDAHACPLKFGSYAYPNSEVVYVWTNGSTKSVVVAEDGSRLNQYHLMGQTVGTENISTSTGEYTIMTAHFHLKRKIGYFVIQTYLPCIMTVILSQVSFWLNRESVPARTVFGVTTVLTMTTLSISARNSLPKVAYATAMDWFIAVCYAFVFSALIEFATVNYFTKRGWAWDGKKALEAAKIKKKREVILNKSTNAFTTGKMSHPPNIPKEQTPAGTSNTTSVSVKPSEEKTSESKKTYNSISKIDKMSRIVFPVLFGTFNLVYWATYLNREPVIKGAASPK
The assay is described as follows: Binding affinity for human recombinant gamma-aminobutyric-acid (GABA) A receptor alpha-5-beta-3-gamma-2.

The target in assay [5] is T4, GABA-A receptor; alpha-3/beta-3/gamma-2 (Homo sapiens, UniProt P18507+P28472+P34903).
T4 sequence (P18507 whole entry): T1 sequence (P18507 whole entry)
T4 sequence (P28472 whole entry): T1 sequence (P28472 whole entry)
T4 sequence (P34903 whole entry): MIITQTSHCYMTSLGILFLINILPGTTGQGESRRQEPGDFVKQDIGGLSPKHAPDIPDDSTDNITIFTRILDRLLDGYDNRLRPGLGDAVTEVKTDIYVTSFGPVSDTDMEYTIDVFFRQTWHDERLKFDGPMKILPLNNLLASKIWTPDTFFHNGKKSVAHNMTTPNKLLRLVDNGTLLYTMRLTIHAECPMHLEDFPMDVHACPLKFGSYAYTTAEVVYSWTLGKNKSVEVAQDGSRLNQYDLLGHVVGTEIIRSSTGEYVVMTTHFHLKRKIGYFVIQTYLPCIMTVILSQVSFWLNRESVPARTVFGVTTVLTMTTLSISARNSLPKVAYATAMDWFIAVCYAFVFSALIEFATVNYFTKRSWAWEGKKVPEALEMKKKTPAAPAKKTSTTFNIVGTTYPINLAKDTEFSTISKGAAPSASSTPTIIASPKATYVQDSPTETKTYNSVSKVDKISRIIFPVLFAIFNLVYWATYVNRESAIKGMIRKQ
The assay is described as follows: Binding affinity for human recombinant gamma-aminobutyric-acid (GABA) A receptor alpha-3-beta-3-gamma-2.

Chain of GABA-A receptor; alpha-6/beta-3/gamma-2 (Q16445 whole entry, one chain of several): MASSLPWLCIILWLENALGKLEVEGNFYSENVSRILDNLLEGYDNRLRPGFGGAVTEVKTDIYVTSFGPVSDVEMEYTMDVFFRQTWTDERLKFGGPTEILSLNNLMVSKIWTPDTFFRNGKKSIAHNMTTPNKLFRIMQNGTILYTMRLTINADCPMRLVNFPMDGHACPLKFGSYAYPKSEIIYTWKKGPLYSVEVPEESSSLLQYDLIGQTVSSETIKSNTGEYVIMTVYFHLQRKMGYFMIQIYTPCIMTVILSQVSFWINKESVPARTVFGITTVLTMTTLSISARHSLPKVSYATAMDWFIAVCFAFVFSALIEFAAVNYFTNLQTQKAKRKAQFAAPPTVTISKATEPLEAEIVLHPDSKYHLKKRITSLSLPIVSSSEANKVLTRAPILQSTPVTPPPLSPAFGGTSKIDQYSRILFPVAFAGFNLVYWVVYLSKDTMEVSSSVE

The term Ki denotes the equilibrium dissociation constant of an inhibitor or competing ligand from its target. Take `CN1C(=O)CN=C(C2CCC2)c2cc(F)ccc21`: the inhibition constant (Ki) in assay [1], in assay [2], in assay [3], in assay [4] and in assay [5] was above 300 nM throughout.

As to `CN1C(=O)CN=C(c2ccco2)c2cc(Cl)ccc21`, the Ki in assay [1] was above 0.17 nM; in assay [2], above 0.23 nM; in assay [3] it was above 300 nM; in assay [4], above 0.44 nM; in assay [5], above 0.12 nM.

Take `Fc1ccc2c(c1)[nH]c1c3c4ccccc4nc-3c[nH]c12`: the Ki in assay [1] was 10.4 nM; in assay [2], 5.1 nM; in assay [3] it was above 10000 nM; in assay [4] it was 260 nM; in assay [5], 18.4 nM.

Regarding `Clc1cc2c(cn1)[nH]c1ccccc12`, the inhibition constant (Ki) in assay [1] is 125 nM; in assay [2], 60.4 nM; in assay [3], above 10000 nM; in assay [4] it was 1000 nM; in assay [5], 126 nM.

For `CCOC(=O)c1[nH]cc2nc3ccc(OC)cc3c-2c1CC`, the inhibitory constant (Ki) was 2.9 nM in assay [1]; 1.6 nM in assay [2]; above 1000 nM in assay [3]; 1 nM in assay [4]; 2.8 nM in assay [5].

Turning to `O=[N+]([O-])c1ccc2[nH]c3c[nH]c4c5ccccc5nc-4c3c2c1`, the Ki was 500 nM in assay [1]; 244 nM in assay [2]; above 10000 nM in assay [3]; 1560 nM in assay [4]; 532 nM in assay [5].

In the case of `CCCOc1ccc2[nH]c3cnc(C(=O)NN)c(COC)c3c2c1`, the inhibition constant Ki in assay [1] is 422 nM; in assay [2], 46 nM; in assay [3], above 300 nM; in assay [4], 108 nM; in assay [5], 400 nM.

For the compound `CCOC(=O)c1cc2c3cc(OCc4ccccc4)ccc3nc-2c[nH]1`, the Ki in assay [1] was 169 nM; in assay [2], 7.2 nM; in assay [3] it was above 10000 nM; in assay [4] it was 271 nM; in assay [5], 284 nM.

For the compound `c1ccc2c(c1)[nH]c1cnc3c4cccnc4[nH]c3c12`, the Ki in assay [1] was 11.5 nM; in assay [2], 2.2 nM; in assay [3] it was above 10000 nM; in assay [4], 200 nM; in assay [5] it was 16.3 nM.

Consider `CCc1c(C(=O)NN)[nH]cc2nc3cc(OC)c(OC)cc3c1-2`, for which the Ki in assay [1] is above 1000 nM; in assay [2], 896 nM; in assay [3], above 3000 nM; in assay [4], 91.5 nM; in assay [5] it was 570 nM.

For `CCCCCCCCOc1ccc2c(c1)c1c(CC)c(C(=O)OCC)ncc1n2C`, the inhibition constant Ki in assay [1], in assay [2], in assay [3], in assay [4] and in assay [5] was above 1000 nM in each case.

Turning to `CCOC(=O)c1[nH]cc2nc3ccc(OCc4ccc5ccccc5c4)cc3c-2c1CC`, the inhibitory constant (Ki) in assay [1] is 291 nM; in assay [2], 183 nM; in assay [3], above 10000 nM; in assay [4], 270 nM; in assay [5], 300 nM.

Turning to `O=C1C2C=Nc3ccccc3C2=NN1c1ccccc1` (centres undefined) [CGS-8216], the inhibitory constant (Ki) in assay [1] came out at 0.08 nM; in assay [2], 0.05 nM; in assay [3], 17 nM; in assay [4], 0.25 nM; in assay [5] it was 0.12 nM.

For `COC(=O)c1cc2c(cn1)[nH]c1ccc(NCc3ccccc3)cc12`, the Ki was 30.2 nM in assay [1]; 5.42 nM in assay [2]; above 10000 nM in assay [3]; 475 nM in assay [4]; 48.9 nM in assay [5].

As to `c1ccc2c(c1)[nH]c1cnc3c4ccncc4[nH]c3c12`, the Ki in assay [1] is 23.8 nM; in assay [2], 3 nM; in assay [3], above 10000 nM; in assay [4], 240 nM; in assay [5], 30.5 nM.

As to `c1ccc(COc2ccc3c(c2)[nH]c2c3ncc3[nH]c4ccccc4c32)cc1`, the Ki in assay [1] is 3000 nM; in assay [2] it was 432 nM; in assay [3] it was above 10000 nM; in assay [4] it was above 10000 nM; in assay [5], 3000 nM.

With `CN1C(=O)CN=C(c2ccsc2)c2cc(Cl)ccc21`, the Ki in assay [1], in assay [2], in assay [3], in assay [4] and in assay [5] was above 300 nM throughout.

On to `CCCC(=O)c1cc2c(cn1)[nH]c1ccccc12`, for which the Ki in assay [1] is 16 nM; in assay [2] it was 2.1 nM; in assay [3], above 3000 nM; in assay [4], 995 nM; in assay [5], 21 nM.

With `O=c1c2cnc3ccc(Cl)cc3c2[nH]n1-c1ccccc1`, the inhibition constant (Ki) stood at 0.17 nM in assay [1]; 0.23 nM in assay [2]; 17.3 nM in assay [3]; 0.44 nM in assay [4]; 0.12 nM in assay [5].

Regarding `C[Si](C)(C)C#Cc1ccc(-n2[nH]c3c(cnc4ccccc43)c2=O)cc1`, the Ki in assay [1] is 3.7 nM; in assay [2], 3 nM; in assay [3], above 1000 nM; in assay [4], 24 nM; in assay [5], 4.7 nM.

Take `C#Cc1ccc2ncc3c(=O)n(-c4ccccc4)[nH]c3c2c1`: the Ki came out at 0.06 nM in assay [1], 0.08 nM in assay [2], 0.08 nM in assay [4] and 0.02 nM in assay [5].
